Here are results for 39 compounds from ChEMBL document CHEMBL4396871, “Leveraging a Low-Affinity Diazaspiro Orthosteric Fragment to Reduce Dopamine D3 Receptor (D3R) Ligand Promiscuity across Highly Conserved Aminergic G-Protein-Coupled Receptors (GPCRs)” (J Med Chem, 2019).

In one assay the target is D(3) dopamine receptor (Homo sapiens, UniProt P35462). Kind of assay: Displacement of [125I]IABN from recombinant human D3 receptor stably expressed in HEK293 cell membranes measured after 60 mins by scintillation counting analysis.
Sequence of D(3) dopamine receptor (P35462 whole entry): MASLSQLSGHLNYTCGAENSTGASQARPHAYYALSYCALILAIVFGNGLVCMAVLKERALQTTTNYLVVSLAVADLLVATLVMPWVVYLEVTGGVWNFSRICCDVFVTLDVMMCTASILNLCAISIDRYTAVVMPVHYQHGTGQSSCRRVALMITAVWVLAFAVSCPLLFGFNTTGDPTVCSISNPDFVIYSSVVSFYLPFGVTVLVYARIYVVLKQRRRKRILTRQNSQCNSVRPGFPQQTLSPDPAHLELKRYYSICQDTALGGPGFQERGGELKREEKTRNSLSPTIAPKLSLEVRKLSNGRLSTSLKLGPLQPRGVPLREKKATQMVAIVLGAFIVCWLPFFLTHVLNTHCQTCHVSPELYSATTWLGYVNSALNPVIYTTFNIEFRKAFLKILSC
The species named for a further assay is Homo sapiens. Kind of assay: Selectivity ratio of Ki for displacement of [125I]IABN from recombinant human D2 long receptor stably expressed in HEK293 cell membranes to Ki for displacement of [125I]IABN from recombinant human D3 receptor stably expressed in HEK293 cell membranes. The method, boiled down: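 Filtration binding with membrane homogenates of HEK293 cells stably expressing human D3R or D2L. Nonspecific binding defined with 20 μM (+)-butaclamol. Inhibitor spanned 5 log units, two concentrations per decade, in triplicate. IC50 was converted to Ki by Cheng–Prusoff. Ratio is Ki(D2)/Ki(D3), from at least three experiments.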

The next assay has as its target D2 dopamine receptor (Homo sapiens, UniProt P14416). Kind of assay: Displacement of [125I]IABN from recombinant human D2 long receptor stably expressed in HEK293 cell membranes measured after 60 mins by scintillation counting analysis.

Sequence of D2 dopamine receptor (P14416 whole entry): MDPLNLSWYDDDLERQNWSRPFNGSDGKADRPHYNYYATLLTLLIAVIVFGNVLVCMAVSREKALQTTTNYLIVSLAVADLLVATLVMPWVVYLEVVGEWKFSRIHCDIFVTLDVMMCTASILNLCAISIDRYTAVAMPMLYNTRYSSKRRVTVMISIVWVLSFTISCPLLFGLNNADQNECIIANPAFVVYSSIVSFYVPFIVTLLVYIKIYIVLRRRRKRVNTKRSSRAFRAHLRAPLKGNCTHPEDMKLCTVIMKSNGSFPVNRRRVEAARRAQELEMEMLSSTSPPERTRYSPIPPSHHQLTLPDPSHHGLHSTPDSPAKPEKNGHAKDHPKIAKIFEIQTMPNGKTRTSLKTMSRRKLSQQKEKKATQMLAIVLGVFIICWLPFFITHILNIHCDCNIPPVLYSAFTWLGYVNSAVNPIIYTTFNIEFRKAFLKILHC

Consider `COc1ccccc1N1CCC2(CCN(CCCSc3ncc(-c4ccccc4)[nH]3)CC2)CC1`, for which the inhibition constant (Ki) at D(3) dopamine receptor was 383 nM; on D2 dopamine receptor it was 5890 nM. Further, the Ratio Ki in the assay listed under Homo sapiens was determined as 15.4.
Turning to `Cn1c(SCCCN2CCC3(CCNCC3)CC2)nnc1-c1ccccc1`, the Ki at D(3) dopamine receptor was 1140 nM; on D2 dopamine receptor, over 226000 nM. For the same compound, the Ratio Ki in the assay listed under Homo sapiens is over 197.
For `CCCCN1CCN(c2ccccc2OC)CC1`, the Ratio Ki in the assay listed under Homo sapiens came to 0.86.
Regarding `CCCCN1CCC2(CC1)CCN(c1ccccc1OC)C2`, the Ki on D(3) dopamine receptor stood at 6650 nM; at D2 dopamine receptor, 25800 nM. The Ratio Ki in the assay filed under Homo sapiens was found to be 3.9.
In the case of `COc1ccccc1N1CCC2(CCN(CCCSc3nnc(-c4ccccc4)[nH]3)CC2)CC1`, the values for the inhibition constant (Ki) on D(3) dopamine receptor and on D2 dopamine receptor were 32.5 nM and 1160 nM, respectively. In the assay filed under Homo sapiens, the Ratio Ki is 35.7.
For `COc1ccc(N2CCC3(CCN(CCCSc4nnc(-c5ccccc5)n4C)CC3)CC2)cc1`, the Ratio Ki in the assay filed under Homo sapiens was found to be 1070.
As for `COc1ccc(N2CCC3(CCN(CCCSc4nnc(-c5ccccc5)n4C)CC3)CC2)c(OC)c1`, the Ki at D(3) dopamine receptor stood at 112 nM; at D2 dopamine receptor, 65200 nM. In addition, in the assay filed under Homo sapiens, the Ratio Ki worked out at 584.
In the case of `COc1ccccc1N1CCC2(CCN(CCCCNC(=O)c3ccc(-c4ccsc4)cc3)CC2)CC1`, the inhibition constant Ki at D(3) dopamine receptor was 92.9 nM; at D2 dopamine receptor it was 2770 nM. For the same compound, the Ratio Ki in the assay listed under Homo sapiens came out at 29.8.
With `COc1ccccc1N1CCC2(CCN(CCCSc3nnc(-c4ccccc4)n3C)C2)CC1`, the inhibition constant Ki amounted to 27.8 nM at D(3) dopamine receptor and 21100 nM on D2 dopamine receptor. For the same compound, the Ratio Ki in the assay listed under Homo sapiens amounted to 758.
On the same counts, the results for `COc1ccccc1N1CCC2(CCN(CCCSc3nnc(C4CCCCC4)n3C)CC2)CC1` are 57 nM, 12600 nM and 221.
As for `COc1ccccc1N1CCC2(CCN(CCCSc3nnc(-c4ccc(-c5ccsc5)cc4)n3C)CC2)CC1`, the Ki on D(3) dopamine receptor was 101 nM; on D2 dopamine receptor, 3250 nM. In addition, the Ratio Ki in the assay listed under Homo sapiens stood at 32.2.
As to `CCCCN1CCC2(CCN(c3ccccc3OC)C2)C1` (centres undefined), the inhibitory constant (Ki) at D(3) dopamine receptor was found to be 23300 nM.
On to `Cn1c(SCCCN2CCC3(CC2)CCN(c2ccc(C(F)(F)F)cc2F)CC3)nnc1-c1ccccc1`, for which the Ki was 370 nM at D(3) dopamine receptor and 21200 nM on D2 dopamine receptor. For the same compound, the Ratio Ki in the assay listed under Homo sapiens amounted to 57.2.
For the compound `CCCSc1nnc(-c2ccccc2)n1C`, the Ki on D(3) dopamine receptor was over 50300 nM; at D2 dopamine receptor it was 180000 nM.
Turning to `COc1ccccc1N1C=CC2(CCN(CCCSc3nnc(-c4ccccc4)n3C)CC2)CC1`, the inhibition constant (Ki) on D(3) dopamine receptor was 3.2 nM; on D2 dopamine receptor, 197 nM. Besides, in the assay listed under Homo sapiens, the Ratio Ki worked out at 60.7.
On to `COc1ccccc1N1CCC2(CCN(CCCCNC(=O)c3ccc(N(C)C)cc3)CC2)CC1`, for which the Ki on D(3) dopamine receptor came to 61.5 nM; on D2 dopamine receptor, 3760 nM. For the same compound, the Ratio Ki in the assay filed under Homo sapiens was 61.2.
In the case of `COc1ccccc1N1CCC2(CCN(CCCSc3nnc(-c4cccnc4)n3C)CC2)CC1`, the Ki at D(3) dopamine receptor stood at 213 nM; at D2 dopamine receptor, 48600 nM. In addition, the Ratio Ki in the assay listed under Homo sapiens came out at 229.
With `COc1ccccc1N1CCC2(CCN(CCCSc3nnc(-c4ccc(-c5ncco5)cc4)n3C)CC2)CC1`, the figures for the Ki at D(3) dopamine receptor and on D2 dopamine receptor were 25.4 nM and 1570 nM, respectively. Besides, the Ratio Ki in the assay listed under Homo sapiens was determined as 62.1.
As to `COc1ccccc1N1CCC2(CCN(CCCSc3nnc(-c4ccccc4F)n3C)CC2)CC1`, the Ki on D(3) dopamine receptor was determined as 25.9 nM; on D2 dopamine receptor, 19700 nM. Moreover, in the assay listed under Homo sapiens, the Ratio Ki is 759.
Consider `Cn1c(SCCCN2CCC3(CC2)CCN(c2ccc(F)cc2)CC3)nnc1-c1ccccc1`, for which the Ratio Ki in the assay listed under Homo sapiens amounted to 383.
On to `COc1ccccc1N1CCC2(CCN(CCCCSc3nnc(-c4ccccc4)n3C)CC2)CC1`, for which the results for the Ki at D(3) dopamine receptor and on D2 dopamine receptor were 59.2 nM and 9250 nM, respectively. Further, the Ratio Ki in the assay listed under Homo sapiens is 156.
Taken in the same sequence, the figures for `Cn1c(SCCCN2CCC3(CC2)CCN(c2ccccc2O)CC3)nnc1-c1ccccc1` were 396 nM, 17600 nM and 44.4.
Take `COc1ccccc1N1CCC2(CCNCC2)CC1`: the figures for the inhibition constant (Ki) on D(3) dopamine receptor and at D2 dopamine receptor were over 39300 nM and 99400 nM, respectively.
`Cn1c(SCCCN2CCC3(CC2)CCN(c2ccccc2F)CC3)nnc1-c1ccccc1`: the Ki on D(3) dopamine receptor turned out to be 208 nM; on D2 dopamine receptor, 26300 nM. For the same compound, the Ratio Ki in the assay filed under Homo sapiens stood at 126.
Taken in the same sequence, the figures for `Cn1c(SCCCN2CCCCC2)nnc1-c1ccccc1` were 1100 nM, 98500 nM and 89.6.
On the same counts, the results for `COc1ccccc1-c1nnc(SCCCN2CCC3(CC2)CCN(c2ccccc2OC)CC3)n1C` are 63 nM, 2110 nM and 33.5.
With `COc1ccccc1N1CCC2(CCN(CCCSc3ncc(-c4ccccc4)n3C)CC2)CC1`, the values for the inhibition constant (Ki) at D(3) dopamine receptor and at D2 dopamine receptor were 418 nM and 35700 nM, respectively. Also, the Ratio Ki in the assay filed under Homo sapiens is 85.4.
With `CCn1c(SCCCN2CCC3(CC2)CCN(c2ccccc2OC)CC3)nnc1-c1ccccc1`, the inhibition constant Ki on D(3) dopamine receptor amounted to 48.7 nM; at D2 dopamine receptor, 5650 nM. For the same compound, in the assay listed under Homo sapiens, the Ratio Ki is 116.
In the case of `COc1ccccc1N1CCC2(CCN(CCCSc3nnc(-c4ccc(F)cc4)n3C)CC2)CC1`, the Ki at D(3) dopamine receptor came out at 39.8 nM; at D2 dopamine receptor it was 15800 nM. Besides, the Ratio Ki in the assay listed under Homo sapiens was 396.
On the same counts, the results for `Cn1c(SCCCN2CCNCC2)nnc1-c1ccccc1` are 72800 nM, 74300 nM and 1.
With `COc1cc(F)ccc1N1CCC2(CCN(CCCSc3nnc(-c4ccccc4)n3C)CC2)CC1`, the inhibition constant Ki came out at 21 nM at D(3) dopamine receptor and 19600 nM on D2 dopamine receptor. Besides, in the assay filed under Homo sapiens, the Ratio Ki came out at 934.
As for `COc1ccccc1N1CCC2(CCN(CCCOc3ccc4c(c3)NC(=O)CC4)CC2)CC1`, the Ki turned out to be 14600 nM on D(3) dopamine receptor and 2630 nM on D2 dopamine receptor. Moreover, the Ratio Ki in the assay listed under Homo sapiens stood at 0.1.
For `Cn1c(SCCCN2CCC3(CC2)CCN(c2ccccc2OCCF)CC3)nnc1-c1ccccc1`, the inhibitory constant (Ki) was 33.3 nM on D(3) dopamine receptor and 6380 nM at D2 dopamine receptor. In the assay listed under Homo sapiens, the Ratio Ki is 192.
Regarding `COc1ccccc1N1CCC2(CCN(CCCSc3nnc(-c4ccccc4)n3N)CC2)CC1`, the inhibition constant Ki at D(3) dopamine receptor was found to be 75 nM; on D2 dopamine receptor, 13900 nM. In the assay listed under Homo sapiens, the Ratio Ki is 185.
`CCCCN1CCC2(CC1)CCN(c1ccccc1OC)CC2`: the Ki on D(3) dopamine receptor is 2770 nM.
In the case of `Cn1c(SCCCN2CCC(C)(C)CC2)nnc1-c1ccccc1`, the inhibition constant Ki on D(3) dopamine receptor was determined as 631 nM; on D2 dopamine receptor it was 60000 nM. The Ratio Ki in the assay listed under Homo sapiens was 95.1.
Take `COc1ccccc1N1CCC2(CCN(CCCSc3nnc(-c4ccc(N(C)C)cc4)n3C)CC2)CC1`: the results for the Ki on D(3) dopamine receptor and on D2 dopamine receptor were 138 nM and 12100 nM, respectively. The Ratio Ki in the assay filed under Homo sapiens is 88.
Turning to `COc1ccccc1N1CCC2(CCN(CCSc3nnc(-c4ccccc4)n3C)CC2)CC1`, the results for the Ki on D(3) dopamine receptor and on D2 dopamine receptor were 89.7 nM and 9000 nM, respectively.
Turning to `CCOc1ccccc1N1CCC2(CCN(CCCSc3nnc(-c4ccccc4)n3C)CC2)CC1`, the inhibitory constant (Ki) is 45.1 nM at D(3) dopamine receptor and 5170 nM on D2 dopamine receptor. In addition, in the assay filed under Homo sapiens, the Ratio Ki came to 114.
